Source: ChEMBL document CHEMBL1671716, “Antimicrobial susceptibility patterns for recent clinical isolates of anaerobic bacteria in South Korea” (2010)
In brackets after ≈: the same amount, converted by molar mass.

Legend:
Anaerococcus prevotii [1] = assay: Antimicrobial activity against Anaerococcus prevotii after 48 hrs by agar dilution method; type: functional
Procedure, shortened: (§1)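 MICs on clinical anaerobe isolates by the CLSI agar dilution method. Inoculum of 10^5 CFU applied with a Steers replicator. Plates incubated 48 h at 37°C in an anaerobic chamber.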

Schaalia odontolytica [2] = assay: Antimicrobial activity against Actinomyces odontolyticus assessed as percent resistant isolates after 48 hrs by agar dilution method; type: functional
Procedure, shortened: (§2)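 CLSI agar dilution on recent Korean clinical anaerobe isolates. Inoculum 10^5 CFU per spot by replicator. Plates incubated in an anaerobic chamber at 37°C for 48 h. For piperacillin plus tazobactam, tazobactam was held constant at 4 μg/ml. Resistance and susceptibility rates derived from MICs.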

Bacteroides ovatus = assay: Antimicrobial activity against Bacteroides ovatus after 48 hrs by agar dilution method; type: functional; procedure, shortened: as §1
[3] = tested on: Bifidobacterium adolescentis; assay: Antimicrobial activity against Bifidobacterium adolescentis after 48 hrs by agar dilution method; type: functional; procedure, shortened: as §1
Eubacterium sp. [4] = assay: Antimicrobial activity against Eubacterium sp. assessed as percent resistant isolates after 48 hrs by agar dilution method; type: functional; procedure, shortened: as §2
Anaerococcus prevotii [5] = assay: Antimicrobial activity against Anaerococcus prevotii assessed as percent susceptible isolates after 48 hrs by agar dilution method; type: functional
[6] = tested on: Bifidobacterium adolescentis; assay: Antimicrobial activity against Bifidobacterium adolescentis assessed as percent resistant isolates after 48 hrs by agar dilution method; type: functional; procedure, shortened: as §2
Eubacterium sp. [7] = assay: Antimicrobial activity against Eubacterium sp. after 48 hrs by agar dilution method; type: functional
Procedure, shortened: (§3)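 CLSI agar dilution (M11-A7); inoculum 10^5 CFU applied by replicator; plates incubated anaerobically 48 h at 37°C. For piperacillin-tazobactam, tazobactam held constant at 4 μg/ml.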

Actinomyces israelii = assay: Antimicrobial activity against Actinomyces israelii assessed as percent resistant isolates after 48 hrs by agar dilution method; type: functional; procedure, shortened: as §2
Clostridium perfringens [8] = assay: Antimicrobial activity against Clostridium perfringens assessed as percent susceptible isolates after 48 hrs by agar dilution method; type: functional
Prevotella bivia [9] = assay: Antimicrobial activity against Prevotella bivia assessed as percent susceptible isolates after 48 hrs by agar dilution method; type: functional; procedure, shortened: as §3
Schaalia meyeri = assay: Antimicrobial activity against Actinomyces meyeri assessed as percent resistant isolates after 48 hrs by agar dilution method; type: functional; procedure, shortened: as §2
Bacteroides caccae [10] = assay: Antimicrobial activity against Bacteroides caccae after 48 hrs by agar dilution method; type: functional; procedure, shortened: as §1
[11] = tested on: Bacteroides thetaiotaomicron; assay: Antimicrobial activity against Bacteroides thetaiotaomicron assessed as percent resistant isolates after 48 hrs by agar dilution method; type: functional; procedure, shortened: as §2
Prevotella bivia [12] = assay: Antimicrobial activity against Prevotella bivia assessed as percent resistant isolates after 48 hrs by agar dilution method; type: functional; procedure, shortened: as §2
Eggerthella lenta [13] = assay: Antimicrobial activity against Eubacterium lentum after 48 hrs by agar dilution method; type: functional; procedure, shortened: as §3
Prevotella intermedia [14] = assay: Antimicrobial activity against Prevotella intermedia assessed as percent resistant isolates after 48 hrs by agar dilution method; type: functional; procedure, shortened: as §2
Clostridium perfringens [15] = assay: Antimicrobial activity against Clostridium perfringens after 48 hrs by agar dilution method; type: functional
Parvimonas micra = assay: Antimicrobial activity against Peptostreptococcus micros assessed as percent susceptible isolates after 48 hrs by agar dilution method; type: functional; procedure, shortened: as §2
[16] = tested on: Peptoniphilus asaccharolyticus; assay: Antimicrobial activity against Peptoniphilus asaccharolyticus assessed as percent susceptible isolates after 48 hrs by agar dilution method; type: functional; procedure, shortened: as §3
[17] = tested on: Peptostreptococcus anaerobius; assay: Antimicrobial activity against Peptostreptococcus anaerobius after 48 hrs by agar dilution method; type: functional; procedure, shortened: as §3
Clostridioides difficile [18] = assay: Antimicrobial activity against Clostridium difficile assessed as percent resistant isolates after 48 hrs by agar dilution method; type: functional
Clostridioides difficile [19] = assay: Antimicrobial activity against Clostridium difficile assessed as percent susceptible isolates after 48 hrs by agar dilution method; type: functional
[20] = tested on: Peptoniphilus asaccharolyticus; assay: Antimicrobial activity against Peptoniphilus asaccharolyticus assessed as percent resistant isolates after 48 hrs by agar dilution method; type: functional; procedure, shortened: as §2
[21] = tested on: Bifidobacterium adolescentis; assay: Antimicrobial activity against Bifidobacterium adolescentis assessed as percent susceptible isolates after 48 hrs by agar dilution method; type: functional
Bifidobacterium sp. [22] = assay: Antimicrobial activity against Bifidobacterium sp. assessed as percent resistant isolates after 48 hrs by agar dilution method; type: functional; procedure, shortened: as §2
Finegoldia magna [23] = assay: Antimicrobial activity against Finegoldia magna after 48 hrs by agar dilution method; type: functional; procedure, shortened: as §3
[24] = tested on: Parabacteroides distasonis; assay: Antimicrobial activity against Bacteroides distasonis assessed as percent susceptible isolates after 48 hrs by agar dilution method; type: functional
Prevotella buccae = assay: Antimicrobial activity against Prevotella buccae assessed as percent resistant isolates after 48 hrs by agar dilution method; type: functional, Segatella buccae; procedure, shortened: as §2
Hoylesella oralis = assay: Antimicrobial activity against Prevotella oralis assessed as percent resistant isolates after 48 hrs by agar dilution method; type: functional; procedure, shortened: as §2
Anaerococcus prevotii [25] = assay: Antimicrobial activity against Anaerococcus prevotii assessed as percent resistant isolates after 48 hrs by agar dilution method; type: functional; procedure, shortened: as §2
Eggerthella lenta [26] = assay: Antimicrobial activity against Eubacterium lentum assessed as percent susceptible isolates after 48 hrs by agar dilution method; type: functional; procedure, shortened: as §3
Prevotella intermedia [27] = assay: Antimicrobial activity against Prevotella intermedia assessed as percent susceptible isolates after 48 hrs by agar dilution method; type: functional; procedure, shortened: as §3
Schaalia odontolytica [28] = assay: Antimicrobial activity against Actinomyces odontolyticus assessed as percent susceptible isolates after 48 hrs by agar dilution method; type: functional
Bifidobacterium sp. [29] = assay: Antimicrobial activity against Bifidobacterium sp. after 48 hrs by agar dilution method; type: functional; procedure, shortened: as §1
Actinomyces naeslundii = assay: Antimicrobial activity against Actinomyces naeslundii assessed as percent susceptible isolates after 48 hrs by agar dilution method; type: functional
Eubacterium sp. [30] = assay: Antimicrobial activity against Eubacterium sp. assessed as percent susceptible isolates after 48 hrs by agar dilution method; type: functional; procedure, shortened: as §3
Fusobacterium varium = assay: Antimicrobial activity against Fusobacterium varium after 48 hrs by agar dilution method; type: functional; procedure, shortened: as §3
[31] = tested on: Peptoniphilus asaccharolyticus; assay: Antimicrobial activity against Peptoniphilus asaccharolyticus after 48 hrs by agar dilution method; type: functional; procedure, shortened: as §3
Phocaeicola vulgatus = assay: Antimicrobial activity against Bacteroides vulgatus after 48 hrs by agar dilution method; type: functional; procedure, shortened: as §1
Schaalia odontolytica [32] = assay: Antimicrobial activity against Actinomyces odontolyticus after 48 hrs by agar dilution method; type: functional; procedure, shortened: as §1
Bacteroides caccae [33] = assay: Antimicrobial activity against Bacteroides caccae assessed as percent resistant isolates after 48 hrs by agar dilution method; type: functional; procedure, shortened: as §2
[34] = tested on: Bacteroides thetaiotaomicron; assay: Antimicrobial activity against Bacteroides thetaiotaomicron after 48 hrs by agar dilution method; type: functional; procedure, shortened: as §1
Eggerthella lenta [35] = assay: Antimicrobial activity against Eubacterium lentum assessed as percent resistant isolates after 48 hrs by agar dilution method; type: functional; procedure, shortened: as §2
Clostridioides difficile [36] = assay: Antimicrobial activity against Clostridium difficile after 48 hrs by agar dilution method; type: functional
Bacteroides caccae [37] = assay: Antimicrobial activity against Bacteroides caccae assessed as percent susceptible isolates after 48 hrs by agar dilution method; type: functional
Finegoldia magna [38] = assay: Antimicrobial activity against Finegoldia magna assessed as percent resistant isolates after 48 hrs by agar dilution method; type: functional; procedure, shortened: as §2
Fusobacterium necrogenes = assay: Antimicrobial activity against Fusobacterium necrogenes after 48 hrs by agar dilution method; type: functional; procedure, shortened: as §3

O=C(N[C@H](CO)[C@H](O)c1ccc([N+](=O)[O-])cc1)C(Cl)Cl [CHLORAMPHENICOL]
MIC50 (Anaerococcus prevotii [1]): 4 µg/mL (≈ 12.4 µM) | MIC90 (Anaerococcus prevotii [1]): 8 µg/mL (≈ 24.8 µM) | Activity (Schaalia odontolytica [2]): 0% | MIC (Bacteroides ovatus): 4 µg/mL (≈ 12.4 µM) | MIC50 (Bacteroides ovatus): 4 µg/mL (≈ 12.4 µM) | MIC90 (Bacteroides ovatus): 8 µg/mL (≈ 24.8 µM) | MIC [3]: 1 µg/mL (≈ 3.09 µM) | MIC50 [3]: 1 µg/mL (≈ 3.09 µM) | MIC90 [3]: 2 µg/mL (≈ 6.19 µM) | Activity (Eubacterium sp. [4]): 0% | Activity (Anaerococcus prevotii [5]): 93% | Activity [6]: 0% | MIC (Eubacterium sp. [7]): 1 µg/mL (≈ 3.09 µM) | MIC50 (Eubacterium sp. [7]): 1 µg/mL (≈ 3.09 µM) | MIC90 (Eubacterium sp. [7]): 2 µg/mL (≈ 6.19 µM) | Activity (Actinomyces israelii): 0% | Activity (Clostridium perfringens [8]): 100% | Activity (Prevotella bivia [9]): 100% | Activity (Schaalia meyeri): 0% | MIC (Bacteroides caccae [10]): 4 µg/mL (≈ 12.4 µM) | MIC50 (Bacteroides caccae [10]): 4 µg/mL (≈ 12.4 µM) | MIC90 (Bacteroides caccae [10]): 8 µg/mL (≈ 24.8 µM) | Activity [11]: 0% | Activity (Prevotella bivia [12]): 0% | MIC (Eggerthella lenta [13]): 1 µg/mL (≈ 3.09 µM) | MIC50 (Eggerthella lenta [13]): 1 µg/mL (≈ 3.09 µM) | MIC90 (Eggerthella lenta [13]): 2 µg/mL (≈ 6.19 µM) | Activity (Prevotella intermedia [14]): 0% | MIC50 (Clostridium perfringens [15]): 4 µg/mL (≈ 12.4 µM) | MIC90 (Clostridium perfringens [15]): 4 µg/mL (≈ 12.4 µM) | Activity (Parvimonas micra): 0% | Activity [16]: 100% | MIC50 [17]: 2 µg/mL (≈ 6.19 µM) | MIC90 [17]: 2 µg/mL (≈ 6.19 µM) | Activity (Clostridioides difficile [18]): 0% | Activity (Clostridioides difficile [19]): 83% | Activity [20]: 0% | Activity [21]: 92% | Activity (Bifidobacterium sp. [22]): 0% | MIC50 (Finegoldia magna [23]): 4 µg/mL (≈ 12.4 µM) | MIC90 (Finegoldia magna [23]): 4 µg/mL (≈ 12.4 µM) | Activity [24]: 98% | Activity (Prevotella buccae): 0% | Activity (Hoylesella oralis): 0% | Activity (Anaerococcus prevotii [25]): 0% | Activity (Eggerthella lenta [26]): 92% | Activity (Prevotella intermedia [27]): 100% | Activity (Schaalia odontolytica [28]): 92% | MIC (Bifidobacterium sp. [29]): 1 µg/mL (≈ 3.09 µM) | MIC50 (Bifidobacterium sp. [29]): 1 µg/mL (≈ 3.09 µM) | MIC90 (Bifidobacterium sp. [29]): 2 µg/mL (≈ 6.19 µM) | Activity (Actinomyces naeslundii): 92% | Activity (Eubacterium sp. [30]): 92% | MIC (Fusobacterium varium): 0.13 µg/mL (≈ 0.402 µM) | MIC50 [31]: 2 µg/mL (≈ 6.19 µM) | MIC90 [31]: 4 µg/mL (≈ 12.4 µM) | MIC (Phocaeicola vulgatus): 4 µg/mL (≈ 12.4 µM) | MIC50 (Phocaeicola vulgatus): 4 µg/mL (≈ 12.4 µM) | MIC90 (Phocaeicola vulgatus): 8 µg/mL (≈ 24.8 µM) | MIC (Schaalia odontolytica [32]): 1 µg/mL (≈ 3.09 µM) | MIC50 (Schaalia odontolytica [32]): 1 µg/mL (≈ 3.09 µM) | MIC90 (Schaalia odontolytica [32]): 2 µg/mL (≈ 6.19 µM) | Activity (Bacteroides caccae [33]): 0% | MIC [34]: 4 µg/mL (≈ 12.4 µM) | MIC50 [34]: 4 µg/mL (≈ 12.4 µM) | MIC90 [34]: 8 µg/mL (≈ 24.8 µM) | Activity (Eggerthella lenta [35]): 0% | MIC50 (Clostridioides difficile [36]): 4 µg/mL (≈ 12.4 µM) | MIC90 (Clostridioides difficile [36]): 16 µg/mL (≈ 49.5 µM) | Activity (Bacteroides caccae [37]): 98% | Activity (Finegoldia magna [38]): 0% | MIC (Fusobacterium necrogenes): 0.13 µg/mL (≈ 0.402 µM)
